Experimental data of several laboratories.
Each line is one published result; the experiments were not run side by side.
Target: Cyclin-dependent kinase 13 (CDK13, Homo sapiens, UniProt Q14004)

N[C@H]1CCN(c2nccc(-c3cnn4ncccc34)n2)C1  remaining binding (binding; 1 µM): 64%
Cc1c(C(=O)O)cc(-c2ccc(C3CCNCC3)cc2)c2ccc(-c3ccc(C(F)(F)F)cc3)cc12  remaining binding (binding; competition with immobilised ligand; 1 µM): 100%
O=C(NCC1CCOCC1)c1n[nH]cc1NC(=O)c1c(F)cccc1F  remaining binding (binding; competition with immobilised ligand; 1 µM): 66%
CC(=O)C1=C(C)N(c2cccc(C(F)(F)F)c2)C(=O)N[C@@H]1c1ccc(C#N)nc1  remaining binding (cell-free assay; competition with immobilised ligand; 1 µM): 100%
O=C(c1ccc(Nc2ncc(Cl)c(-c3ccc(Cl)s3)n2)cc1)N1CCC(N2CCCC2)CC1  remaining binding (binding; competition with immobilised ligand; 1 µM): 18%
CNC(=O)[C@@H]1CC[C@@H](n2c(-c3ccc4cnccc4c3)nc3ccc(C(=O)NCc4cccc(C(N)=O)c4)cc32)C1  remaining binding (binding; competition with immobilised ligand; 1 µM): 100%
CCCCN(CCCC)C(=O)CN1C[C@H](c2cc(OC)c3c(c2)OCO3)[C@@H](C(=O)O)[C@@H]1CC(C)(C)CCC  remaining binding (cell-free assay; competition with immobilised ligand; 1 µM): 52.5%
Cc1cnc(Nc2ccc(C(=O)N3CCC(N4CCCC4)CC3)cc2)nc1-c1cc2ccccc2s1  remaining binding (binding; competition with immobilised ligand; 1 µM): 50%
c1cncc(-c2cccc(Nc3nccc(NC4CCCCC4)n3)c2)c1  remaining binding (binding; competition with immobilised ligand; 10 µM): 100%
CN(C)c1ncc(F)c(-c2cnn3ncccc23)n1  remaining binding (binding; 1 µM): 96%
COc1cnc(Nc2cccc(S(N)(=O)=O)c2)nc1N1CCN(c2ccccc2)CC1  remaining binding (binding; competition with immobilised ligand; 1 µM): 21%
N#CC1(c2ccccn2)CCN(Cc2cc(C(=O)N3CCCC3)c(=O)n3ccccc23)CC1  remaining binding (cell-free assay; competition with immobilised ligand; 1 µM): 100%
COc1ccnn2ncc(-c3ccnc(N(C)C)n3)c12  remaining binding (binding; 1 µM): 69%
O=C(NCCCN1CCOCC1)c1ccc(Nc2ncc(Cl)c(-c3ccc(Cl)s3)n2)cc1  remaining binding (binding; competition with immobilised ligand; 1 µM): 34%
C[C@@H]1CCN(c2nccc(-c3cnn4ncccc34)n2)C1  remaining binding (binding; 1 µM): 72%
Cc1c[nH]c2nccc(Oc3c(F)cc(Nc4cc(Cl)nc(N)n4)cc3F)c12  remaining binding (cell-free assay; competition with immobilised ligand; 0.1 µM): 73%
c1cnn2ncc(-c3ccnc(N4CCC45COC5)n3)c2c1  remaining binding (binding; 1 µM): 87%
Nc1ncc2c(n1)-c1c([nH]c3ccc(C#CC4CC4)cc13)CCCC2  remaining binding (binding; competition with immobilised ligand; 1 µM): 84%
